Bioassay records from PubChem.
TAAR1 antag = antagonists of human TAAR1. CHO RD-HGA16 TAAR1, Fluo-8 calcium fluorescence, antagonist. inhibition, % at 3 µM. actives 1.5% (n = 360,000). AID 624466;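 active means inhibition above a per-plate cutoff, the mean inhibition of test compounds on that plate plus 3 SD, cut at about 49% in these data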;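 further: 0% = DMSO plus EC80 beta-PEA response and 100% = DMSO alone without agonist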
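Test system – hTAAR1-expressing CHO RD-HGA16 cells, Gα16-coupled · Reagent – β-PEA at EC80 concentration, post-compound challenge · Compound dosing – 3 µM, single point · Timing – 140 s kinetic read after compound, 140 s after agonist · Detection – Fluo-8 intracellular calcium dye fluorescence, real-time kinetic reads · Control set – DMSO and EC80 PEA controls · Repeats – n of 1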
TAAR1 agonist = agonists of human TAAR1. activation, % at 3 µM. CHO RD-HGA16 TAAR1, Fluo-8 calcium fluorescence; vehicle wells 0%, saturating PEA agonist 100%. actives 0.99% (n = 360,000);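 active means activation above the mean activation of all test compounds in the run plus 3 SD, cut at about 38% in these data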
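Assay system – CHO-derived RD-HGA16 cells with stable Gα16 and human TAAR1 · Compound dosing – one-point dosing at 3 µM (nominal) · Incubation – 17-24 h seeding, 75 min 37 °C dye, 30 min RT · Measured by – kinetic Fluo-8 calcium fluorescence · Control set – DMSO vehicle as 0%, PEA at EC100 as 100% · Repeats – single well for each compound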
OXTR potentiate = human OXTR potentiation | P30559 | CHO-OTR cells, Fluo-8 calcium fluorescence, potentiator mode; 0% = oxytocin EC15, 100% = EC100 | activation, % at 3 µM | actives 0.061% (n = 320,000);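 active means activation above that plate's cutoff, the mean activation of tested compounds plus 3 SD, cut at about 6.6% in these data, passing the limit was not always enough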;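 further: 100% uses oxytocin at 75 nM as the full agonist control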
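Replication – single well per compound, singlicate · Assay system – CHO cell line stably expressing human OTR · Timing – 6 min pre-incubation, 100 s read · Measure – normalized max/min fluorescence ratio, % activation · Doses – 3.0 µM, one dose · Detection – Fluo-8 calcium dye fluorescence · Probe or stimulus – oxytocin near EC15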
V1R ag counter = V1a receptor agonism, counter-screen for OXTR agonists | CHO-V1R cells, Fluo-8 calcium fluorescence, agonist mode; 0% DMSO, 100% 3 nM vasopressin | activation, % at 3 µM | actives 0.25% (n = 320,000) | AID 2797;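 active means activation above the mean activation of all tested compounds plus 3 SD, per screening run, cut at about 20% in these data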;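 further: signal is peak over basal fluorescence ratio across a 100 second FLIPR read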
Target sequence (P37288 whole entry, looked up): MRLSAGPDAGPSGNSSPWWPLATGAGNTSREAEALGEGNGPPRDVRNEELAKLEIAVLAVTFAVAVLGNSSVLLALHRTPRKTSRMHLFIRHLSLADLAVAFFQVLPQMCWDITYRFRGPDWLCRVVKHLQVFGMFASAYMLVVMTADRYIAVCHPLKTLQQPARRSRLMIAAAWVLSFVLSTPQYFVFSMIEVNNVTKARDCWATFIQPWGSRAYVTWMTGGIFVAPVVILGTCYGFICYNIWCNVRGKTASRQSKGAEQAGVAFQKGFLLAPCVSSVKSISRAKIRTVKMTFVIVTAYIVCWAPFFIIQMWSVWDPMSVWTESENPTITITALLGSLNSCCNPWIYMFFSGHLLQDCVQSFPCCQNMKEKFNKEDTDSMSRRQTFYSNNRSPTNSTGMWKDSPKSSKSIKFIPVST
OXTR ag = activates the human oxytocin receptor. CHO-OTR cells, Fluo-8 calcium fluorescence; normalized: DMSO 0%, oxytocin 100%. P30559. actives 0.32% (n = 320,000). activation, % at 3 µM;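 active means activation above the mean of all tested compounds plus 3 SD, cutoff set per screening run, cut at about 20% in these data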;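 further: peak over basal fluorescence ratio from a 100 s FLIPR kinetic read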
TAAR1 ag confirm = human TAAR1 agonism, confirmed | shares compounds with TAAR1 agonist | CHO RD-HGA16 TAAR1, Fluo-8 calcium fluorescence; scaled: DMSO 0%, maximal phenethylamine 100% | activation, % at 3 µM | actives 82% (n = 2,400);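 active means activation above a cutoff set at the run's mean compound activation plus 3 SD, cut at about 39% in these data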
Ga16 ag counter = nonselective agonism, TAAR1 counter-screen. shares compounds with TAAR1 agonist. CHO-Ga16 parental, Fluo-8 calcium fluorescence; normalized to maximal ATP response, DMSO zero. activation, % at 3 µM. actives 50% (n = 2,400);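 active means activation above the run cutoff, the mean activation over all tested wells plus 3 SD, cut at about 12% in these data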;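 further: 0% = DMSO wells and 100% = maximal ATP response on the peak over basal ratio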
TAAR1 desens = counter-screen for human TAAR1 agonists: agonists that desensitize TAAR1. shares compounds with TAAR1 agonist. CHO RD-HGA16 hTAAR1, Fluo-8 calcium, beta-PEA response inhibition. inhibition, % at 3 µM. actives 46% (n = 2,400);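 active means inhibition above the run cutoff, the mean inhibition of all test compounds plus 3 SD, cut at about 49% in these data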;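 further: beta-PEA stimulus applied at its EC80; loss of beta-PEA calcium signal after compound pretreatment read as receptor desensitization; 0% = DMSO with beta-PEA at EC80 and 100% = DMSO alone without agonist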
Ga16 antag count = nonselective Ga16 antagonist in TAAR1 agonist counter-screen. shares compounds with TAAR1 agonist. CHO-Ga16 ATP-induced calcium, Fluo-8 fluorescence. actives 39% (n = 2,400). inhibition, % at 3 µM. AID 651952;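 active means inhibition above the plate's mean compound inhibition plus 3 SD, computed per plate, cut at about 22% in these data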;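 further: 0% = EC80 ATP with DMSO and 100% = DMSO wells without ATP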
* = called active by the depositor; . = not tested or not shown; ! = repeats disagree. In the library only some 2.3% were active in any assay of this set; here they are far more common.

SMILES	TAAR1 antag	TAAR1 agonist	OXTR potentiate	V1R ag counter	OXTR ag	TAAR1 ag confirm	Ga16 ag counter	TAAR1 desens	Ga16 antag count
COc1ccc(NS(=O)(=O)c2ccc3c(c2)CCC(=O)N3)cc1O	-3	1	.	.	.	.	.	.	.
FC(F)(F)c1cc(CO[C@@H]2CCCN[C@@H]2c2ccccc2)cc(C(F)(F)F)c1	15	70*	-7	8	11	37	29*	8	4
CCC(C)NCC(=O)Nc1ccc(S(N)(=O)=O)cc1 (stereo unspecified)	0	0	-4	0	-1	.	.	.	.
O=C(N[C@@H](Cc1cccnc1)C(=O)N1CCC[C@H]1C(=O)NCCc1ccccc1Cl)c1ccc(Cl)cc1Cl	66*	65*	.	.	.	72*	1	89*	-1
CCCc1cnc(Nc2nc(C(N)Cc3ccc(C(F)(F)F)cc3)cs2)nc1 (stereo unspecified)	34	68*	.	.	.	80*	63*	54*	59*
c1ccc(C[C@H]2CNCCN2CCCCC2CCCCC2)cc1	21	53*	-7	2	9	54*	22*	46	29*
O=C(O)CCCN1C(=O)/C(=C/c2ccc(-c3nc4ccccc4s3)o2)SC1=S	82*	72*	-8	0	2	55*	39*	84*	67*
Cc1ccccc1-c1nc(CS(=O)(=O)CC(=O)NCCc2ccccc2)c(C)o1	24	72*	-12	4	4	76*	4	63*	16
COc1ccc(Cc2nnc(NC(=O)CSc3ccc(Cl)cc3)s2)cc1OC	35	87*	.	.	.	75*	42*	36	20
CSc1ccc(OC2(C)CCN(Cc3ccc4c(c3)OCCO4)C2)cc1 (stereo unspecified)	-22	2	.	.	.	.	.	.	.
CCOc1ccc(N/C(N)=N/c2nc(C)cc(C)n2)cc1	97*	70*	-24	10	7	51*	39*	93*	81*
O=C(Nc1ccccc1)Nc1nncs1	.	.	-8	0	1	.	3	.	7
O=C(O)C1C2C=CC(C2)C1C(=O)NCCC1=CCCCC1 (stereo unspecified)	71*	72*	-1	1	0	89*	2	84*	6
Nc1nc(N)c2cc(CNc3ccc(Cl)c(Cl)c3)ccc2n1	53*	64*	.	.	.	80*	42*	74*	66*
CN1C(C(=O)NCCc2cccs2)CC2Cn3c(nc4ccccc43)C21 (stereo unspecified)	.	.	-2	0	0	.	0	.	2
Cc1onc(-c2ccccc2)c1C(=O)NNC(=S)NC(=O)/C=C/c1cccs1	69*	115*	-11	24*	29*	107*	94*	79*	62*
CN(CC(=O)NC(=O)NC1CCCCC1)CC(=O)Nc1ccccc1C(F)(F)F	-7	3	.	.	.	.	.	.	.
O=C(NCCc1ccc(F)cc1)c1coc(=O)c(Br)c1	35	68*	-11	0	0	66*	1	16	8
COc1ccc(Nc2nc(N)nc(CN3CCc4ccccc4C3)n2)cc1	-8	44*	-1	0	-1	88*	4	27	2
